ASAP1 inh: ASAP1 ArfGAP inhibition | Q9ULH1 | ASAP1-stimulated ARF1 GTP hydrolysis, GDP FP detection | inhibition, % at 16.5 µM | 360,000 tested, 0.19% active | AID 624377; in the data active = inhibition above about 25%
Target sequence (Q9ULH1 325-724 limits assumed): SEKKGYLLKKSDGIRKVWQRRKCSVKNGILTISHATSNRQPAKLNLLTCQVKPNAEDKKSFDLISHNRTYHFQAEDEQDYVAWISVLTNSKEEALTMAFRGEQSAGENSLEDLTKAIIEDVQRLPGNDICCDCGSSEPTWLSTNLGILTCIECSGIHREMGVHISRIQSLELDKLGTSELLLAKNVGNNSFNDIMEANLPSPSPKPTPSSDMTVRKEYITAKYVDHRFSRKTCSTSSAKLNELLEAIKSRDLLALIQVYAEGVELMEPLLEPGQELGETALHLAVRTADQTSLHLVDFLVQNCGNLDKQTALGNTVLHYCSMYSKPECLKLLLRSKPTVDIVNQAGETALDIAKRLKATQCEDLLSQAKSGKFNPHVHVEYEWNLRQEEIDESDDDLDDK
ARFGAP1 inh: rat ARFGAP1 inhibition; Q62848; Arfgap1-stimulated ARF1 GTP hydrolysis, GDP FP detection; inhibition, % at 16.5 µM; 360,000 tested, 0.26% active; AID 651572;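 active = inhibition above a per-plate limit, mean inhibition of low control wells plus 3 SD, cut at about 25% in these data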
Target sequence (Q62848 1-136 limits assumed): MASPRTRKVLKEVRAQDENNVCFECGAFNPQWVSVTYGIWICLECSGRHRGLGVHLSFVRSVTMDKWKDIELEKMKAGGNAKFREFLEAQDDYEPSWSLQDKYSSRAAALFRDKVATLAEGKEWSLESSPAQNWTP
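Assay system: Rat Arfgap1 GAP domain (His6, aa 1-136), purified enzyme | Buffer or medium: HEPES 25 mM pH 7.5, NaCl 150 mM, MgCl2, DTT | Schedule: GTP hydrolysis reaction 2 h at 25 °C | Signal: FP of antibody-bound GDP Alexa 633 tracer, ex 620/em 688 nm | Measure: Percent inhibition of Arfgap1-stimulated GTP hydrolysis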
PLC-beta3 inh: inhibitors of human phospholipase C beta3; Q01970; Purified PLC-beta3, fluorogenic substrate, fluorescence; inhibition, % at 12.2 µM; 370,000 tested, 0.18% active; AID 720704; in the data active = inhibition above about 11%
PLCg1 inh: inhibitors of human phospholipase C gamma1; 370,000 tested, 0.84% active; AID 720700; purified PLC-gamma1, fluorogenic substrate, fluorescence; P19174; inhibition, % at 12.2 µM; in the data active = inhibition above about 9.5%
sPLA2-III inh: Blocks human group III sPLA2 activity | QFRET BODIPY PC-A2 liposome hydrolysis, fluorescence | Q9NZ20 | AID 743126 | inhibition, % at 12.2 µM | 370,000 tested, 0.56% active;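 active = inhibition above mean plus 3 SD of compounds lying within the high and low control bounds, cut at about 19% in these data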
hGIII sPLA2 conf: human GIII-sPLA2 inhibition, confirmation; recombinant hGIII-sPLA2, BODIPY PC-A2 QFRET fluorescence; shares compounds with sPLA2-III inh; 2,000 tested, 34% active; inhibition, % at 12.2 µM; AID 743280;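 active = mean inhibition across triplicates above the hit cutoff set in the earlier primary screen, cut at about 19% in these data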
BODIPY interf: counter-screen for HGIII-sPLA2 inhibitors: 535nm fluorescence interference; shares compounds with sPLA2-III inh; BODIPY FL product fluorescence interference, QFRET; inhibition, % at 12.2 µM; 2,000 tested, 8.5% active; AID 743282;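 active = average inhibition above the solvent-only control mean plus 3 SD, cut at about 6% in these data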
535nm interf DR: interferes with 535nm fluorescence in dose response counter-screen. shares compounds with sPLA2-III inh. BODIPY FL product fluorescence interference, cell-free. IC50, µM. 240 tested, under 10 active. AID 743455;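 active = IC50 at or below 10 µM; inactive = IC50 above 10 µM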
Numbers stand for hits; i = inactive; nt = no result given. A selection: hits, their analogues and other compounds. The true share with any hit is near 1.9%.

SMILES | ASAP1 inh | ARFGAP1 inh | PLC-beta3 inh | PLCg1 inh | sPLA2-III inh | hGIII sPLA2 conf | BODIPY interf | others
COc1ccc(C(NC(C)=O)c2nccc3cc(OC)c(OC)cc23)cc1OC (stereo not given) | i | i | i | i | 20 | i | i
CCOc1ccc(NC(=O)NCc2ccco2)cc1 | i | i | i | i | i | nt | nt
CSc1ccc(S(=O)(=O)Nc2ccc(F)cc2)cc1 | i | i | i | i | i | nt | nt
Cc1ccc(Cn2c([N+](=O)[O-])cnc2C)cc1 | i | i | i | i | 21.9 | i | i
CC1(C)CC(=O)C(N=Nc2ccc(C(F)(F)F)cc2[N+](=O)[O-])=C(O)C1 | i | i | i | i | 20 | i | i
CCC(=O)Nc1c2c(nn1-c1ccc(OC)cc1)CS(=O)C2 (stereo not given) | i | i | i | i | i | nt | nt
OC[C@@H](O)[C@H](O)C(/C=N/Nc1ccccc1)=N\Nc1ccccc1 | i | i | i | i | 20 | 23 | i
CCCCNC(=O)NS(=O)(=O)c1ccc(NC(=O)CSc2nnc(-c3cccs3)n2-c2ccc(OC)cc2)cc1 | nt | nt | i | i | i | nt | nt
COCCCNC(=S)NNC(=S)NCCCOC | i | i | i | i | 21.6 | i | i
CCC(=O)N(CC(=O)Nc1sc(C)c(C)c1C(N)=O)C1CCCCC1 | i | i | i | i | 19.3 | i | i
Cc1ccc(S(=O)(=O)N(C)[C@H]2C[C@H]3c4[nH]c5cccc(-c6ccccc6)c5c4CCN3C(=O)[C@H]2[C@H](C)O)cc1 | i | i | i | i | i | nt | nt
Cc1ccccc1Nc1nc(N)nc(CCl)n1 | i | i | i | i | 20 | i | i
COc1ccc(C(=O)N/N=C/c2c[nH]c3ccccc23)cc1 | i | i | i | i | i | nt | nt
COc1ccc(CNCC#CC2=CCCCC2)c(OC)c1 | nt | nt | i | i | i | nt | nt
O=C(NC1CCC1)c1ccc(C#CC2CC2)c[n+]1[O-] | nt | nt | i | i | i | nt | nt
CCN(CC)C(=O)CC[C@H]1CC[C@]2(CCCN(Cc3ccc(Br)cc3)C2)O1 | nt | nt | i | i | i | nt | nt
CCc1c(-c2n[nH]c(=S)n2Cc2ccccc2)csc1C | i | i | i | i | 20 | 33 | i | 535nm interf DR=i
CC(C)[C@H]1COc2c3ccccc3nn21 | nt | nt | i | i | i | nt | nt
Cc1ccc(C)c(OCCCCN2CCCCC2)c1 | i | i | i | i | 20.6 | i | i
CCOC(=O)c1ccc(N=CC2=C(O)CC(C)(C)CC2=O)cc1 | i | i | i | i | i | nt | nt
O=c1c(-c2ccco2)nc2ccccc2n1C(c1ccccn1)c1nc2ccccc2[nH]1 (stereo not given) | i | i | i | i | 22.6 | i | i
CCCCCCSc1ccc([C@H]2N[C@@](CC(C)C)(C(=O)OC)[C@H]3C(=O)N(C)C(=O)[C@@H]23)cc1 | i | i | i | i | i | nt | nt
CC(C)Oc1nc(-c2ccc(Cl)cc2)nc2ccccc12 | i | i | i | i | i | nt | nt
CCCCS(=O)(=O)N1CCCc2nc(-c3ccc(F)cc3)ccc21 | i | i | i | i | i | nt | nt
CC12CCCC[C@@H]1CCC1C2CCC2(C)C1CC[C@@]2(O)CNCCO (stereo not given in full) | i | i | i | i | 25.2 | i | i
SMILES | ASAP1 inh | ARFGAP1 inh | PLC-beta3 inh | PLCg1 inh | sPLA2-III inh | hGIII sPLA2 conf | BODIPY interf | others
CCCCC(=O)Nc1c2c(nn1-c1cccc(C)c1C)CS(=O)(=O)C2 | i | i | i | i | 20 | i | i
O=C(NC1CCCCN(Cc2ccc(Cl)cc2)C1=O)c1cccs1 (stereo not given) | nt | nt | i | i | i | nt | nt
Cc1nc2ccccc2n1CSc1ccccc1 | i | i | i | i | 20.7 | i | i
COc1cccc(C(=O)NCCCNC(=O)c2ccco2)c1 | i | i | i | i | 22 | i | i
COc1cc2cc(NC(C)=O)cc(NCc3ccccc3)c2cc1OC | i | i | i | i | 21 | i | i
CCCCNC(=S)NNC(=O)c1nn(C)cc1Cl | i | i | i | i | 23 | 27 | i
O=C(NCCCN1CCCC1=O)c1cccc(S(=O)(=O)N2CCN(c3ccccc3)CC2)c1 | i | i | i | i | i | nt | nt
CCOC(=O)[C@@]12CN(C(=O)OC(C)(C)C)CC=C1N(Cc1ccc(OC)cc1)C(=O)[C@H]2CC(=O)NCCc1ccccc1OC | nt | nt | i | i | i | nt | nt
C=CCN1C(=O)[C@@H](CC(=O)NCC2CCCCC2)[C@]2(C(=O)OCC)CCCCC/C=C/12 | nt | nt | i | i | i | nt | nt
N#Cc1c(SCC(N)=O)nsc1SCc1ccccc1Cl | i | i | i | i | i | nt | nt
Cc1ccc2nc(-c3cc(N)cc(N)c3)oc2c1 | i | i | i | i | 23 | 36 | i | 535nm interf DR=i
COc1ccc(/C=N/NC(=O)CCc2n[nH]c(=O)[nH]c2=O)cc1OC | i | i | i | i | i | nt | nt
Cc1cc(C(=O)NNC(=S)Nc2cccc(C(F)(F)F)c2)nn1C | i | i | i | i | 47 | 42 | i | 535nm interf DR=i
CCOc1ccc(NC(=O)COC(=O)C23CC4CC(CC(C4)C2)C3)c([N+](=O)[O-])c1 | i | i | i | i | 21.2 | i | i
COc1ccc(/C=N/NC(=O)c2ccc(Cl)c(S(N)(=O)=O)c2)cc1OCC(N)=O | i | i | i | i | i | nt | nt
O=C(Nc1ccccc1OC(F)F)c1oc2ccccc2c1COc1ccccc1 | i | i | i | i | 25 | i | i
COCC(=O)N(C)[C@H]1C[C@H]2c3[nH]c4c(-c5ccc6c(c5)OCO6)cccc4c3CCN2C(=O)[C@H]1[C@H](C)O | nt | nt | i | i | i | nt | nt
O=c1c2ccccc2n(Cc2ccno2)n1[C@@H](Cc1ccccc1)Cn1cc(C2CCCC2)nn1 | nt | nt | i | i | i | nt | nt
CNC(C#Cc1ccccc1)c1ccccc1C(F)(F)F (stereo not given) | nt | nt | i | i | i | nt | nt
FC(F)(F)c1ccccc1C(C#Cc1ccccc1)NCc1ccc2c(c1)OCO2 (stereo not given) | nt | nt | i | i | i | nt | nt
O=C(CCc1ccccc1)N[C@H]1[C@H](OC(=O)c2ccco2)CCC[C@]12C(=O)N(Cc1ccccc1)c1ccccc12 | nt | nt | i | i | i | nt | nt
Cn1c(NC(=O)c2ccccc2)nc(Cc2ccccc2)c1-c1ccccc1 | nt | nt | i | i | i | nt | nt
N/C(COc1cc(Cl)cc(Cl)c1)=N\O | i | i | i | i | 21 | i | i
S=c1[nH]c2ccccc2n2c(=S)[nH]nc12 | i | i | i | i | 21 | 26 | i
COc1cc(CN(C(=S)NCC(=O)NC2CCCC2)C2CCCC2)cc(OC)c1OC | i | i | i | i | 22.7 | i | i
Oc1cccc2ccc(/C=C/c3ccccc3Br)nc12 | i | i | i | i | 26 | i | i
Cc1ccc(C(=O)NC(=S)Nc2c(C)ccc3nsnc23)cc1 | i | i | i | i | 23.4 | i | i

From PubChem BioAssay
